CHRM5 antagonist = human M5 muscarinic receptor antagonists, primary screen, CHO cells, Fluo-8 calcium fluorescence; AID 624040, 2012; Muscarinic acetylcholine receptor M5 (Homo sapiens), P08912; CHO-hM5 cells, ACh EC80; actives 0.59% (n = 360,000); inhibition, % at 3 µM;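 active = inhibition above a per-plate cutoff, the mean of that plate's test compounds plus 3 SD, cut at about 27% in these data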;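 also: 0% = acetylcholine EC80 with DMSO and 100% = DMSO without agonist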
CHRM4 agonist = human M4 muscarinic receptor agonists, primary screen, CHO-K1 cells, Fluo-8 calcium fluorescence; Muscarinic acetylcholine receptor M4 (Homo sapiens), P08173; CHO-K1 hM4/Gqi5; vehicle 0%, full acetylcholine response 100%; AID 624127, 2012; activation, % at 3 µM; actives 0.14% (n = 360,000);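 active = activation above the run mean over all test wells plus 3 SD, cut at about 32% in these data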;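 also: peak over basal fluorescence ratio per well then scaled between controls; 0% = DMSO wells and 100% = acetylcholine at EC100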
Target sequence (P08173 whole entry, looked up): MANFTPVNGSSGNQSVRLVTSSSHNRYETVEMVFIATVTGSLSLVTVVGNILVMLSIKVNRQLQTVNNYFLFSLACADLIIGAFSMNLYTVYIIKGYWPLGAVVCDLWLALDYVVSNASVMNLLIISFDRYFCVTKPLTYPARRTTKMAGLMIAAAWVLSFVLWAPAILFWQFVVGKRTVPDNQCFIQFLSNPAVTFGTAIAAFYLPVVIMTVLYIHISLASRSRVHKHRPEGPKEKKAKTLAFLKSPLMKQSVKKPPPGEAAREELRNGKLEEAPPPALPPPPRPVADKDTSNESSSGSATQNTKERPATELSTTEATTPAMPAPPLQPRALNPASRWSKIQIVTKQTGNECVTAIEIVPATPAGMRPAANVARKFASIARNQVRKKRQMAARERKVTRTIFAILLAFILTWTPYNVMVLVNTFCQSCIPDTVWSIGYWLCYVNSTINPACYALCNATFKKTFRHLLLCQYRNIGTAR
M4 PAM = human M4 muscarinic receptor positive allosteric modulators, primary screen, CHO-K1 cells, Fluo-8 calcium fluorescence; AID 624126, 2012; CHO-K1 hM4/Gqi5, ACh EC20; 0% = ACh EC20, 100% = maximal ACh; activation, % at 3 µM; actives 0.4% (n = 360,000);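 active = activation above its plate's cutoff, the mean activation of sample wells plus 3 SD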
CHRM5 agonist = human M5 muscarinic receptor agonists, primary screen, CHO-K1 cells, Fluo-8 calcium fluorescence. Muscarinic acetylcholine receptor M5 (Homo sapiens), P08912. AID 624037, 2012. CHO-K1 hM5 cells; 0% DMSO wells, 100% maximal acetylcholine response. actives 0.19% (n = 360,000). activation, % at 3 µM;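 active = activation above the run's mean over test compounds plus 3 SD, cut at about 23% in these data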;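 also: signal is peak over basal fluorescence ratio across the kinetic read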
M5 PAM = human M5 muscarinic receptor positive allosteric modulators, primary screen, CHO-K1 cells, Fluo-8 calcium fluorescence. Muscarinic acetylcholine receptor M5 (Homo sapiens), P08912. CHO-K1 hM5, ACh EC20 PAM; 0% = ACh EC20, 100% = ACh EC100. activation, % at 3 µM. actives 0.3% (n = 360,000). AID 624038, 2012;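 active = activation above the run cutoff, the mean activation of all test compounds plus 3 SD, cut at about 18% in these data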
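Probe or stimulus: acetylcholine, EC20 level; Assay system: human M5 receptor in CHO-K1 cells; Schedule: compound preincubation 140 s before EC20 acetylcholine addition; Technique: intracellular calcium via Fluo-8 fluorescence; Dosing: single-point, 3 µM nominal; Read-out basis: percent activation from peak-over-basal fluorescence ratio, scaled EC20-to-EC100 acetylcholine; Repeats: one well per compound, no replicates.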
CHRM4 antagonist = human M4 muscarinic receptor antagonists, primary screen, CHO cells, Fluo-8 calcium fluorescence; Muscarinic acetylcholine receptor M4 (Homo sapiens), P08173; CHO-hM4 cells, ACh EC80; inhibition, % at 3 µM; actives 0.73% (n = 360,000); AID 624125, 2012;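 active = inhibition above its plate's cutoff, the mean inhibition of sample wells plus 3 SD, cut at about 27% in these data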;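 also: 0% = acetylcholine EC80 with DMSO and 100% = DMSO without agonist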
Active calls of the source: *. Most compounds without a hit are left out; they make up all but 1.8% or so of the library.

SMILES	CHRM5 antagonist	CHRM4 agonist	M4 PAM	CHRM5 agonist	M5 PAM	CHRM4 antagonist
CN(C)C(=O)C(NC(=O)c1ccccc1)=C(Cl)Cl	5.1	1.6	8.4	3.4	4.8	2.4
C=CCN1C(=O)c2ccccc2Sc2ccc(C(=O)N3CCN(C)CC3)cc21	0.0	0.7	-0.4	-1.1	0.2	4.3
OC(c1ccc(F)cc1)c1ncc(-c2cccc3ccccc23)[nH]1 (stereo not drawn)	5.7	3.3	-3.7	-1.2	-2.3	-2.6
CC1CCCCC1NC(=O)CCCn1c(=S)[nH]c2ccsc2c1=O (stereo not drawn)	-8.9	2.1	-0.5	-1.6	-2.5	-4.1
Cc1nn(-c2ccccc2)c(C)c1C(=O)OCC(=O)N1c2ccccc2NC(=O)C1(C)C	21.9	16.8	-15.2	8.1	-21.2	32.7*
C[N+](C)(C)CC/C=C1/c2ccccc2CSc2ccccc21	98.7*	0.1	-17.7	-12.1	-25.6	96.2*
OC(c1ccccc1)C(O)C(c1ccccc1)N1CCCCC1 (stereo not drawn)	2.6	2.0	5.9	-0.6	2.3	1.1
CC1(Cc2ccc(Cl)cc2)C(=O)Nc2c(Cl)ccc(Cl)c21 (stereo not drawn)	-1.8	-2.1	-4.2	-0.4	-9.0	-8.8
Cc1nc2c(C(F)(F)F)cccc2c2c1CCS2	-4.5	0.1	3.8	3.9	19.0*	-4.9
O=C(CCCn1c(=O)[nH]c2ccsc2c1=O)N1CCCCC1	1.8	0.1	9.2	-6.4	25.8*	-3.0
Cc1noc(-c2ccccc2)c1NC(=O)Nc1ccc(Cl)cc1	22.9	10.2	-58.3	-1.6	-20.3	36.9*
CN1CCN(C(CNS(=O)(=O)c2ccc(Br)cc2)c2ccc3c(c2)OCO3)CC1 (stereo not drawn)	27.0*	5.6	0.4	-10.2	-33.5	-5.0
OC(c1cc(-c2cccc(Cl)c2)nc2ccccc12)C1CCCCN1 (stereo not drawn)	8.3	22.8	10.9	3.2	-1.1	37.0*
O=C(Nc1ccccc1)Nc1cc([N+](=O)[O-])ccc1F	4.5	10.6	2.9	6.2	-14.3	-10.8
COc1cccc(CNC(=O)CCC2CCCN(c3cc(C)nc(N4CCCC4)n3)C2)c1 (stereo not drawn)	6.6	0.2	-23.1	-9.2	2.5	28.4*
COCCNC(=O)C1CCCN(C(=O)c2cc(-c3ccccc3)cs2)CC1 (stereo not drawn)	1.5	2.3	0.6	-1.2	-1.1	-12.1
CCN(CC)c1ccc2cc(C(=O)c3cccs3)c(=O)oc2c1	38.8*	64.8*	-19.1	51.9*	-24.4	33.3*
CCCOc1ccc(C(=O)CCN2CCN(C(=O)OCC)CC2)cc1	10.2	2.1	-4.8	8.9	-4.5	-6.1
CC[N+]1(C)CCC(=C2c3ccccc3CC(=O)c3sccc32)CC1 (stereo not drawn)	98.8*	0.5	-28.9	-7.4	-17.4	99.2*
COCCNS(=O)(=O)c1ccc(-c2ccc(Cl)cc2)cc1	-7.4	1.3	-5.7	3.9	21.1*	0.8
O=C1CN(C(=O)COC(=O)c2ccccc2O)c2ccccc2N1	-2.6	1.3	1.4	2.2	2.2	-4.4
Cc1ccc(S(=O)(=O)c2c(O)c3ccc(C(=O)O)cc3[nH]c2=O)cc1	16.2	0.3	2.6	-3.0	-3.5	-6.8
Cc1cc(C)c(OCC(=O)Nc2cccc(NC(=O)c3ccco3)c2)c(Br)c1	17.8	14.9	-8.9	-0.9	-19.4	13.4
O=C(CN1C(=O)NC2(CCc3ccccc32)C1=O)NCCc1ccccc1 (stereo not drawn)	11.8	1.6	9.8	3.6	-2.7	2.3
O=S(=O)(Nc1nc2ccccc2[nH]1)c1ccc(Cl)cc1	49.6*	4.7	-28.9	-7.2	-17.4	67.5*

Assay outcomes deposited in PubChem BioAssay by The Scripps Research Institute Molecular Screening Center.
